Measurements from ChEMBL document CHEMBL1125638, “Design and conformational analysis of several highly potent bradykinin receptor antagonists” (J Med Chem, 1991).

How the values were obtained:
[1] = Displacement of [3H]bradykinin from bradykinin receptor of guinea pig ileal membrane; Inactive; parameters: species or system Cavia porcellus
[2] = Displacement of [3H]bradykinin from bradykinin receptor in guinea pig ileal membrane; type: cell membranes, Cavia porcellus
SV-T2 = assay: Binding affinity for bradykinin receptor of SV-T2 fibroblasts; type: functional, cell-based; settings: Mus musculus, read-out: pA2 (converted)
Procedure, shortened: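 Functional antagonism measured as pA2 against bradykinin-stimulated prostaglandin synthesis in SV-T2 fibroblasts, which express only B2 bradykinin receptors. Agonist activity was also checked in the same cells at concentrations up to 10 µM.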

Structure (SMILES) | Ki [1] | Ki [2] | Kb (SV-T2)
NC(N)=NCCC[C@@H](N)C(=O)N[C@@H](CCCN=C(N)N)C(=O)N1CCC[C@H]1C(=O)N1C[C@H](O)C[C@H]1C(=O)NCC(=O)N[C@@H](Cc1ccccc1)C(=O)N[C@@H](CO)C(=O)N[C@H](Cc1ccccc1)C(=O)N[C@@H](Cc1ccccc1)C(=O)N[C@@H](CCCN=C(N)N)C(=O)O | – | 26.8 nM | 6.31 nM
NC(N)=NCCC[C@@H](N)C(=O)N[C@@H](CCCN=C(N)N)C(=O)N1CCC[C@H]1C(=O)N1C[C@@H](O)C[C@H]1C(=O)NCC(=O)N[C@@H](Cc1cccs1)C(=O)N[C@@H](CO)C(=O)N1Cc2ccccc2C[C@@H]1C(=O)N1Cc2ccccc2C[C@@H]1C(=O)N[C@@H](CCCN=C(N)N)C(=O)O | – | 571 nM | 2510 nM
NC(N)=NCCC[C@@H](N)C(=O)N[C@@H](CCCN=C(N)N)C(=O)N1CCC[C@H]1C(=O)N1C[C@@H](O)C[C@H]1C(=O)NCC(=O)N[C@@H](Cc1cccs1)C(=O)N[C@H]1CSSC[C@@H](C(=O)N[C@@H](CCCN=C(N)N)C(=O)O)NC(=O)[C@H](Cc2ccccc2)NC(=O)[C@@H](Cc2ccccc2)NC1=O | – | 876 nM | 3980 nM

Continued, in another order:

Ki [1] | Ki [2] | Structure (SMILES) | Kb (SV-T2)
Not Active | – | NC(N)=NCCC[C@@H](N)C(=O)N[C@@H](CCCN=C(N)N)C(=O)N1CCC[C@H]1C(=O)N1C[C@@H](O)C[C@H]1C(=O)NCC(=O)N[C@@H](Cc1cccs1)C(=O)N[C@H]1CSSC[C@@H](C(=O)O)NC(=O)[C@H](CCCN=C(N)N)NC(=O)[C@H](Cc2ccccc2)NC(=O)[C@H]2Cc3ccccc3CN2C1=O | –
– | 0.381 nM | NC(N)=NCCC[C@@H](N)C(=O)N[C@@H](CCCN=C(N)N)C(=O)N1CCC[C@H]1C(=O)N1C[C@@H](O)C[C@H]1C(=O)NCC(=O)N[C@@H](Cc1cccs1)C(=O)N[C@@H](CO)C(=O)N1Cc2ccccc2C[C@@H]1C(=O)N1Cc2ccccc2C[C@H]1C(=O)N[C@@H](CCCN=C(N)N)C(=O)O | 0.794 nM
– | 0.176 nM | NC(N)=NCCC[C@@H](N)C(=O)N[C@@H](CCCN=C(N)N)C(=O)N1CCC[C@H]1C(=O)N1C[C@@H](O)C[C@H]1C(=O)NCC(=O)N[C@@H](Cc1cccs1)C(=O)N[C@@H](CO)C(=O)N1Cc2ccccc2C[C@@H]1C(=O)N1C2CCCC2C[C@H]1C(=O)N[C@@H](CCCN=C(N)N)C(=O)O (stereo partly specified) | 0.398 nM
